Source: publication PMC5033602 (Investigative Ophthalmology & Visual Science, 2016)
Entries after “also recorded” stand apart in the source; their conditions may differ.

Legend:
ARPE-19 cells [1] = assay: Cell death; type: cell-based, human
Procedure, shortened: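 ARPE-19 cells (passages 27–40) grown in DMEM/F-12 with 10% FBS at 37°C, 5% CO₂, plated at 2 × 10⁴ cells/well (96-well) and cultured to confluency (72 h). Serum-starved 8 h in 0.5% serum, then exposed 16 h to H₂O₂ (600 μM for scrambled-control comparison) plus TNF-α (10 ng/mL) with test peptides. Dead-cell protease activity read by CytoTox-Glo; duplicate wells ± SD.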

primary pig RPE cells [2] = assay: Cell death; type: cell-based; conditions: for Cell death under oxidative stress: pig RPE
Procedure, shortened: (§1)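 Primary pig RPE cultures plated at 2 × 10⁴ cells/well (96-well) and grown to confluence (72 h), then exposed to H₂O₂ with TNF-α (10 ng/mL) and test peptide for the indicated time. Live cells were measured as intracellular ATP luminescence (CellTiter-Glo) and dead cells as dead-cell protease luminescence (CytoTox-Glo), with lysis reagent added for total-cell signal. Relative cell numbers are from duplicate wells.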

[3] = system: LTB4 (5-LOX activity) in ARPE-19 cells; assay: Leukotriene B4 ELISA, ARPE-19 medium; type: cell-based, human
human recombinant 5-LOX = assay: Peptide-affinity chromatography, human recombinant 5-LOX; type: binding; conditions: 0.1 M sodium phosphate, 0.1% NP-40, Western blot
Procedure, shortened: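 Human recombinant 5-LOX (300 ng) was incubated with P1-peptide agarose (0.4 nmol) in 0.1 M sodium phosphate and 0.1% NP-40 containing 25–250 mM NaCl, with gentle rotation at 4°C (1.5 h per general method). Agarose without peptide at 50 mM NaCl served as control resin. After extensive washes, bound protein was eluted in SDS-PAGE sample buffer and detected by anti-5-LOX Western blot (1:10,000) with chemiluminescence on film.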

PEDF = conditions: peptides from Leu159-Met325 of PEDF-R; cited from earlier work
ARPE-19 cells [4] = assay: Cell viability; type: cell-based, human
Procedure, shortened: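 ARPE-19 cells (passages 27–40; DMEM/F-12, 10% FBS, 37°C, 5% CO₂) were plated at 2 × 10⁴ cells/well and grown to confluence (72 h). After 8 h starvation in 0.5% serum, cells received increasing H₂O₂ plus TNF-α (10 ng/mL), with or without test peptide, for 16 h. Relative live-cell numbers came from intracellular ATP luminescence; each point is the mean of duplicate wells.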

ARPE-19 cells [5] = assay: Pyknotic nuclei counting; type: cell-based, human; conditions: 600 μM H2O2, 16 hours, Hoechst stain
Procedure, shortened: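 ARPE-19 cells were serum-starved, then treated with 600 μM H₂O₂ and test peptide together for 16 h. Cells were fixed in methanol (15 min, RT) and stained with 5 μM Hoechst in PBS (15 min, RT). Five random fields per well were imaged, and pyknotic nuclei were counted as a percentage of total cells.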

[6] = system: LTB4 (5-LOX activity) in primary pig RPE cells; assay: Leukotriene B4 ELISA, primary pig RPE medium; type: cell-based; conditions: 125 μM or 250 μM H2O2/TNF-α
Procedure, shortened: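 Primary pig RPE cultures received H₂O₂ with TNF-α and test peptide. Medium was collected per well, spun briefly at low speed, and 50 μL was assayed by competitive LTB₄ enzyme immunoassay. Concentration came from an LTB₄ standard curve and was normalized to cell number per well. Duplicate wells per condition, each well measured in triplicate; experiment run twice.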

primary pig RPE cells [7] = assay: Cell viability; type: cell-based
Procedure, shortened: as §1

P1: L4-derived peptide containing residues Thr^210-Leu^249 of human PEDF-R (TSIQFNLRNLYRLSKALFPPEPLVLREMCKQGYRDGLRFL; UniProt Q96AD5 210-249, looked up, fragment)
Number of dead cells under oxidative stress (ARPE-19 cells [1]; H2O2 (600 μM for SCR comparison), dead cell protease activity): decreased cell death of RPE cells undergoing oxidative stress; also recorded: decreased the number of dead cells under oxidative stress in a concentration-dependent fashion
Protection from oxidative stress-induced cell death (summary) (ARPE-19 cells [1]; H2O2/TNF-α): protected ARPE-19 and pig primary RPE cells from oxidative stress–induced cell death in a specific and concentration-dependent fashion
Cell death under oxidative stress (primary pig RPE cells [2]; 125 μM H2O2): decreased death at 125 μM H2O2
Cell death under oxidative stress (primary pig RPE cells [2]; 250 μM H2O2): decreased cell death at 250 μM H2O2
Protection from oxidative stress-induced cell death (summary) (primary pig RPE cells [2]; pig primary RPE, H2O2/TNF-α): protected ARPE-19 and pig primary RPE cells from oxidative stress–induced cell death in a specific and concentration-dependent fashion
LTB4 level under oxidative stress ([3]; 600 μM H2O2/TNF-α, 20 nM P1): decreased LTB4 to basal levels
LTB4 level under oxidative stress ([3]; 750 μM H2O2/TNF-α): only partially diminished LTB4
Binding of 5-LOX to P1 at 250 mM NaCl (human recombinant 5-LOX; 250 mM NaCl): completely abolished
Binding of 5-LOX to P1 with increasing ionic strength (human recombinant 5-LOX; 25-250 mM NaCl): with increasing ionic strength the binding decreased
PEDF-binding affinity (PEDF): retain the PEDF-binding affinity of PEDF-R
Protective effect against H2O2 (ARPE-19 cells [4]; 600 μM H2O2 plus TNF-α (10 ng/mL), preliminary, data not shown): had protective effects against 600 μM H2O2
Cell viability under oxidative stress (ARPE-19 cells [4]; H2O2/TNF-α, ATP live cell biomarker, duplicate wells): promoted cell viability; also recorded: increased the ARPE-19 cell viability
Pyknotic nuclei level (ARPE-19 cells [5]): resulted in a decrease of pyknotic nuclei level
LTB4 level under oxidative stress [6]: decreased LTB4 levels in primary pig RPE cells treated at 125 μM or 250 μM H2O2/TNF-α in a concentration-dependent fashion
Cell viability under oxidative stress (primary pig RPE cells [7]; 125 μM H2O2): increased pig RPE cell viability
Cell numbers (viability) under oxidative stress (primary pig RPE cells [7]; 250 μM H2O2): did not increase the cell numbers
